Results reported in article PMC5935540 (Cell, 2018).
One block for each compound: values may come before it.

How the values were obtained:
NSCLC cell line panel = assay: Cell viability dose response in NSCLC cell line panel; type: cell-based, human
Procedure, shortened: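 Viability read after 72 hrs of exposure to test compound at 5 µM, either alone or with HET-0016 at 100 nM. DMSO-treated cells serve as control.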

[1] = test system: FK-506 binding protein family members (FKBP) 1A, 2, 3,4, and 5; assay: Arrayed affinity-selection/mass spectrometry binding assay, control compound; set-up: species or system human; conditions: control for the binder selection pipeline; FKBP1A highest signal
ABCG2 = molecular target: T1, ABCG2 (Homo sapiens, UniProt Q9UNQ0); assay: siRNA depletion of ABCG2 followed by THZ1 treatment; type: cell-based; conditions: ABCG2 depletion sensitized resistant cells; H157 cells, THZ1 50nM, 72 hrs
T1 sequence (Q9UNQ0 1-655): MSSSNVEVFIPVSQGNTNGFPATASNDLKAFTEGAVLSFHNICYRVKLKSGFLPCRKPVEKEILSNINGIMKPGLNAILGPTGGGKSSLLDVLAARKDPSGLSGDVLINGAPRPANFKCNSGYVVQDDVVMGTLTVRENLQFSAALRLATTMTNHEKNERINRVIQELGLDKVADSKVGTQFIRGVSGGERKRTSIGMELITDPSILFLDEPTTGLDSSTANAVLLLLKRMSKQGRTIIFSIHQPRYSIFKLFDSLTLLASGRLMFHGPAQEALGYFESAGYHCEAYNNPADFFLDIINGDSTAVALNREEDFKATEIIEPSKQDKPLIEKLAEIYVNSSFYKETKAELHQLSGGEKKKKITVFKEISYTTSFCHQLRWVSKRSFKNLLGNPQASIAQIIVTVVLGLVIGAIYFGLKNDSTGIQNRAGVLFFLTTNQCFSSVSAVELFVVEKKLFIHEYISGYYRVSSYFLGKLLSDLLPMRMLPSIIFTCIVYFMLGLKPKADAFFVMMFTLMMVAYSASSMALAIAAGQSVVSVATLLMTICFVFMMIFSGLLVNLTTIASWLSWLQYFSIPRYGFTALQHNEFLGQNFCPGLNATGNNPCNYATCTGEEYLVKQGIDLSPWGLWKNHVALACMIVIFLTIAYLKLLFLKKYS

[2] = no reference given; cited from earlier work

SMILES: CCCCc1ccc(N=CNO)c(C)c1 [HET0016]
effect on SW001286 toxicity (NSCLC cell line panel; SW001286 5µM plus HET-0016 100nM, 72 hrs, two sensitive cell lines): rescued

LC/MS binding signal [1]: strongest signal
SMILES: C=CC[C@@H]1/C=C(\C)C[C@H](C)C[C@H](OC)[C@H]2O[C@@](O)(C(=O)C(=O)N3CCCC[C@H]3C(=O)O[C@H](/C(C)=C/[C@@H]3CC[C@@H](O)[C@H](OC)C3)[C@H](C)[C@@H](O)CC1=O)[C@H](C)C[C@@H]2OC [FK-506]

SMILES: CN(C)C/C=C/C(=O)Nc1ccc(C(=O)Nc2cccc(Nc3ncc(Cl)c(-c4c[nH]c5ccccc45)n3)c2)cc1 [THZ1]
efflux transporter substrate status (ABCG2): ABCG2 substrate

SMILES: CC(C)Oc1ccc(C(=O)N[C@H](CNC(=O)CN(C)C)Cc2ccc(-c3cn4cccc([C@H](C)O)c4n3)cc2)cc1Cl [SW208097]
pharmacokinetics in humans [2]: dose proportional pharmacokinetics | sensitivity (ED50) (NSCLC cell line panel; cell lines with co-occuring mutations in TP53 and KEAP1): low nanomolar
